According to ChEMBL document CHEMBL1177852, “Design and preparation of aza-analogues of benzo[c]phenanthridine framework with cytotoxic and antiplasmodial activities” (Eur J Med Chem, 2010):
pIC50: −log10 of the molar value.

Assays:
Plasmodium falciparum [1] = experiment: Antiplasmodial activity against chloroquine-resistant Plasmodium falciparum FcB1/Columbia after 48 hrs; assay type: functional, organism-based
Outline: (§1)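 P. falciparum cultured by Trager–Jensen method with modifications; cultures synchronized by 5% D-sorbitol lysis. Parasites incubated with compound at increasing dilutions for 48 h; growth read out as [3H]hypoxanthine incorporation.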

Plasmodium falciparum [2] = experiment: Antiplasmodial activity against chloroquine-sensitive Plasmodium falciparum F32 after 48 hrs; assay type: functional, organism-based; conditions: F32, 48 h; outline: as §1
MCF7 = experiment: Cytotoxicity against human MCF7 cells after 48 hrs by [3H]hypoxanthine incorporation assay; assay type: functional, cell-based
Outline: (§2)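 MCF7 and Vero cells cultured as for P. falciparum, but with 5% fetal calf serum in place of 5% human serum. Drugs added at various concentrations; growth measured by [3H]hypoxanthine incorporation after 48 h incubation.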

Vero = experiment: Cytotoxicity against african green monkey Vero cells after 48 hrs by [3H]hypoxanthine incorporation assay; assay type: cell-based; conditions: Chlorocebus sabaeus; outline: as §2

SMILES	pIC50 (Plasmodium falciparum [1])	pIC50 (Plasmodium falciparum [2])	pIC50 (MCF7)	pIC50 (Vero)
Cn1c(=O)c2ccccc2c2c3ccccc3ncc21	4.83	4.49	4.51	4.65
Cn1c(=O)c2ccccc2c2ccc3cccnc3c21	4.42	4.44	4.78	5.47
Cn1c(=O)c2ccccc2c2ccc3cnccc3c21	4.26	4.21	4.92	5.64
Cn1c(=O)c2ccccc2c2nc3ccccc3cc21	3.74	3.45	3.81	4.38
Cn1c(=O)c2ccccc2c2ccc3ncccc3c21	4.65	4.75	4.90	5.46
Cn1c(=O)c2ccccc2c2c3cccnc3ccc21	4.09	4.02	4.94	5.76
Cn1c(=O)c2ccccc2c2cc3ncccc3cc21	3.81	3.91	6.22	5.55
COc1cccc2c1C(=O)c1c(O)c3c(c(O)c1C2=O)C[C@@](O)(C(=O)CO)C[C@@H]3O[C@H]1C[C@H](N)[C@H](O)[C@H](C)O1 [DOXORUBICIN]	–	–	6.39	5.13
